IDH1 R132H inh: inhibitors of IDH1 R132H reductase, primary screen, biochemical, plate reader, single point. Isocitrate dehydrogenase [NADP] cytoplasmic (Homo sapiens), O75874. diaphorase/resazurin fluorescence, 60 min. inhibition, % at 10 µM. hit rate 0.18% among 70,000; in the data active = inhibition above about 34%; inconclusive = no clear call, values can overlap the other calls; inactive = below about 11%;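 note: 0% = DMSO and 100% = no enzyme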
T cruzi growth-1: T. cruzi intracellular proliferation inhibitors, primary screen, cell-based, beta-gal Tulahuen parasites, NIH3T3 host, luminescence | inhibition, % at 8.34 µM | T. cruzi beta-gal in NIH3T3, GalScreen luminescence, 90 h | AID 624255, 2012 | hit rate 5.9% among 77,000;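 active = mean inhibition above about 93%, with at least 55% of replicates each passing it, limit read from the data, passing the limit was not always enough; inconclusive = only one of those two conditions holds; inactive = neither condition holds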
KDM4C inh: inhibitors of GASC-1 (KDM4C) histone demethylase, primary screen, biochemical, single concentration HTS. Lysine-specific demethylase 4C (Homo sapiens), Q9H3R0. inhibition, % at 12.5 µM. GST-KDM4C 2-372, H3K9me3 peptide, LANCE TR-FRET. hit rate 0.15% among 96,000;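 active = mean replicate inhibition above about 25%, with at least 55% of replicates also reaching it, limit read from the data, passing the limit was not always enough; inconclusive = only one of those two conditions met; inactive = neither condition met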
Target sequence (Q9H3R0 2-372 limits assumed): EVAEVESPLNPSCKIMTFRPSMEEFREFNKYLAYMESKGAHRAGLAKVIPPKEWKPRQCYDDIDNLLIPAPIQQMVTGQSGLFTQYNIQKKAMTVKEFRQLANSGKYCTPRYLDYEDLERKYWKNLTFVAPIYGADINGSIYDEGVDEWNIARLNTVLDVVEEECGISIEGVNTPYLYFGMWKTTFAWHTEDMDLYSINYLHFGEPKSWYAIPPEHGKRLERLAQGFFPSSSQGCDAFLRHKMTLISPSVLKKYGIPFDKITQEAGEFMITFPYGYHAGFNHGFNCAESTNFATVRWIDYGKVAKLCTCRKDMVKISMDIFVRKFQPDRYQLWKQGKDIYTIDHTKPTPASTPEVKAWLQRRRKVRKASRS
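Material: GST-tagged GASC-1 (JMJD2C) catalytic fragment, aa 2-372 / Quantity: enzyme final amount 10 nM / Medium: HEPES buffer, pH 7.5, plus ascorbate / Doses: one test concentration per compound / Incubation: 30 min reaction, 60 min detection, RT / Measured by: LANCE TR-FRET / Read-out: inhibition from TR-FRET ratio decrease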
T cruzi growth-2: T. cruzi intracellular proliferation inhibitors, confirmation, cell-based, NIH3T3 host, beta-gal parasite, luminescence, cherry-pick. hit rate 72% among 5,600. shares compounds with T cruzi growth-1. inhibition, % at 8.35 µM. T. cruzi beta-gal in NIH3T3, GalScreen luminescence, 90 h. AID 651739, 2012;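 active = mean replicate inhibition above about 95% and at least 55% of replicates individually reaching it, limit read from the data; inconclusive = only one of the two criteria is met; inactive = neither criterion is met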
T cruzi growth-3: inhibitors of intracellular T. cruzi replication, confirmation, NIH3T3 host cells, beta-gal parasites, cherry-pick, set 2; hit rate 21% among 5,600; inhibition, % at 2.09 µM; T. cruzi beta-gal in NIH3T3, GalScreen luminescence, 90 h; shares compounds with T cruzi growth-1; AID 651740, 2012;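 active = mean inhibition above about 95%, with at least 55% of replicates also reaching it, limit read from the data; inconclusive = meets just one of the two conditions; inactive = meets neither condition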;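 note: plate controls were neutral control median for no effect and positive control median for full effect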
3T3 cytotox: cytotoxicity in mouse NIH/3T3 fibroblasts, confirmation, cytotoxicity control for T. cruzi proliferation inhibitor project, cell-based, cherry-pick, single point; shares compounds with T cruzi growth-1; NIH/3T3 viability, CellTiter-Glo ATP luminescence, 90 h; cytotoxicity (signal decrease), % at 8.35 µM; hit rate 14% among 5,600;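 active = mean signal decrease across replicates above about 35% based on untreated-well scatter, with enough replicates individually passing, limit read from the data; inconclusive = no rule stated though some were filed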;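 note: 0% = median of neutral control wells and 100% = median of positive control wells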
3T3 cytotox 2: NIH/3T3 fibroblast cytotoxicity, confirmation, cytotoxicity control, cell-based, cherry-pick, single point, set 2 | shares compounds with T cruzi growth-1 | NIH/3T3 viability, CellTiter-Glo ATP luminescence, 90 h | inhibition, % at 24.9 µM | hit rate 56% among 5,600;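 active = mean loss of cell viability signal at or above a set limit, and enough replicates individually reaching it; inconclusive = meets only the mean limit or only the replicate share; inactive = meets neither condition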;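 note: 0% = median of neutral control wells and 100% = median of positive control wells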
Active calls of the source: *; u = inconclusive; x = not tested or not shown. Shown is part of a subset that was picked to be rich in hits.

SMILES	IDH1 R132H inh	T cruzi growth-1	KDM4C inh	T cruzi growth-2	T cruzi growth-3	3T3 cytotox	3T3 cytotox 2
CCCNC(=O)N[C@H]1CC[C@H](CCn2cc(-c3cccc(F)c3)nn2)O[C@@H]1CO	0	-24	0	x	x	x	x
O=C1c2ccccc2C(=O)N1CCc1nc2c3c4c(sc3ncn2n1)CCCCC4	0	x	x	x	x	x	x
CC1(C)CC(=O)C2=C(C1)N(Cc1ccc(F)cc1)C(=O)C2(NC(=O)c1cccnc1)C(F)(F)F (configuration not stated)	0	x	x	x	x	x	x
C[C@H]1CN([C@@H](C)CO)C(=O)c2cccc(NC(=O)CCCCCC(=O)Nc3ccccc3N)c2O[C@H]1CN(C)S(=O)(=O)c1ccccc1	0	x	0	x	x	x	x
CC(C)CC#Cc1ccc2c(c1)O[C@H](CN(C)S(=O)(=O)c1cccc(F)c1)[C@@H](C)CN([C@H](C)CO)S2(=O)=O	0	119*	7	101*	107*	32	61*
COc1ccc(S(=O)(=O)N2CC[C@@H]3[C@@H](CO)Nc4ccc(-c5ccc(C#N)cc5)cc4[C@@H]32)cc1	x	60	0	x	x	x	x
O=C(NCCN1CCCCC1)[C@@H]1N[C@@H]2c3ccc(-c4ccncc4)c(=O)n3C[C@@H]2[C@H]1CO	x	101*	-1	-17	-11	-9	-26
Cc1noc(C)c1NC(=O)N[C@H]1C=C[C@H](CC(=O)NCCCN(C)C)O[C@@H]1CO	0	-2	0	x	x	x	x
CC(C)C#Cc1ccc2c(c1)O[C@H](CN(C)CC1CCOCC1)[C@@H](C)CN([C@@H](C)CO)S2(=O)=O	0	102*	-1	98*	93	18	105*
C[C@H]1CN([C@@H](C)CO)C(=O)c2cc(C#Cc3cccnc3)cnc2O[C@@H]1CN(C)Cc1ccccc1	-1	91	-3	x	x	x	x
C[C@@H]1CN([C@H](C)CO)C(=O)c2cc(NS(=O)(=O)c3ccc(F)cc3)ccc2O[C@@H](C)CCCCO[C@H]1CN(C)S(=O)(=O)c1ccc(F)cc1	2	x	0	x	x	x	x
C[C@@H]1CN([C@H](C)CO)S(=O)(=O)c2ccc(C#CC3CC3)cc2O[C@@H]1CN(C)C(=O)c1cccc(F)c1	-2	x	1	x	x	x	x
C[C@H]1CN([C@@H](C)CO)C(=O)c2cc(C#Cc3ccccc3F)cnc2O[C@@H]1CN(C)C(=O)Cc1ccncc1	15	95*	0	u	48	-3	12
C[C@@H]1CN([C@H](C)CO)S(=O)(=O)c2ccc(C#CC3CC3)cc2O[C@@H]1CN(C)CC1CC1	0	105	-2	x	x	x	x
C[C@H](CO)N1C[C@H](C)[C@H](CN(C)C(=O)Nc2ccc(F)cc2)OCCCC[C@H](C)Oc2ccc(NC(=O)C3CCCCC3)cc2C1=O	x	75	-1	x	x	x	x
C[C@@H]1CCCCO[C@@H](CN(C)Cc2ccncc2)[C@H](C)CN([C@H](C)CO)C(=O)c2cc(NS(=O)(=O)c3ccc(Cl)cc3)ccc2O1	18	u	-1	96*	55	-7	-7
OC[C@@H]1[C@@H](c2ccc(-c3cccnc3)cc2)[C@@H]2CN(CC3CCOCC3)CCCCN12	x	-47	x	x	x	x	x
CN1C(=O)c2cc(NC(=O)c3ccc(F)c(F)c3)ccc2OC[C@@H]2O[C@H](CC(=O)N[C@H]3CCN(Cc4ccccc4)C3)CC[C@@H]21	x	104*	-1	104*	82	0	32*
CO[C@@H]1CN(C)C(=O)c2cc(NC(=O)C3CC3)ccc2OC[C@H](C)N(Cc2cc(F)ccc2F)C[C@H]1C	0	109*	-1	80	39	-2	-3
Cc1ccc(S(=O)(=O)N[C@H]2C=C[C@H](CC(=O)NCCc3ccncc3)O[C@H]2CO)cc1	0	42	0	x	x	x	x
COc1cccc(C#Cc2ccc([C@H]3[C@@H](C#N)N(C(=O)C4CC4)[C@@H]3CO)cc2)c1	x	100*	0	99*	107*	0	16
COc1ccccc1-c1ccc2c(c1)[C@H]1[C@H](CCN1C(=O)C1CC1)[C@H](CO)N2	x	88	1	x	x	x	x
COc1ccc2c3c(n(C)c2c1)[C@@H](CO)N(C(=O)C1CCC1)CC31CCN(C(=O)c2ccncc2)CC1	x	x	-1	x	x	x	x
CN1c2ccc(C3=CCCCC3)cc2[C@H]2[C@H](CCN2C(=O)C2CCC2)[C@@H]1CO	x	x	7	x	x	x	x
COc1ccc(S(=O)(=O)N(C)C[C@@H]2OCc3ccccc3-c3c(n(C)c4ccccc34)C(=O)N([C@@H](C)CO)C[C@@H]2C)cc1	0	u	-2	100*	67	-17	24*
SMILES	IDH1 R132H inh	T cruzi growth-1	KDM4C inh	T cruzi growth-2	T cruzi growth-3	3T3 cytotox	3T3 cytotox 2
CN1CCCCN2[C@@H](CO)[C@@H](c3ccc(C#Cc4ccccc4F)cc3)[C@@H]2C1	x	93	5	x	x	x	x
C[C@H](CO)N1C[C@H](C)[C@H](CN(C)S(=O)(=O)c2cccs2)Oc2ncc(C#Cc3ccc(F)cc3)cc2C1=O	0	112*	-4	106*	78	23	22
O=C(Nc1cccc(F)c1)N[C@H]1CC[C@@H](CCNS(=O)(=O)c2cccc(Cl)c2)O[C@@H]1CO	0	16	-3	x	x	x	x
C[C@@H]1CN([C@@H](C)CO)C(=O)c2cc(NC(=O)Nc3ccc(F)cc3)ccc2O[C@@H](C)CCCCO[C@@H]1CN(C)S(=O)(=O)c1ccc(F)cc1	0	58	1	x	x	x	x
O=C(Nc1ccccc1)N1CCCCN2[C@H](CO)[C@H](c3ccc(C#Cc4ccccn4)cc3)[C@H]2C1	x	104*	-1	99*	61	-8	13
O=C(CN1CCOCC1)N1CCCCN2[C@H](CO)[C@@H](c3ccc(C#Cc4ccccc4)cc3)[C@@H]2C1	x	64	0	x	x	x	x
OC[C@@H]1[C@@H](c2ccc(C#Cc3ccccc3)cc2)[C@@H]2CN(Cc3cncnc3)CCCCN12	x	101*	1	98*	56	33	103*
O=C(Nc1ccc(F)cc1)N[C@@H]1CC[C@@H](CCNS(=O)(=O)c2cccc(Cl)c2)O[C@@H]1CO	0	-11	1	x	x	x	x

From PubChem BioAssay
